In ChEMBL document CHEMBL1629439, “High-throughput identification of antibacterials against methicillin-resistant Staphylococcus aureus (MRSA) and the transglycosylase” (Bioorg Med Chem, 2010) one finds MIC and IC90 data, which are given here for eight compounds.

In one test the test system is Pseudomonas aeruginosa. Put plainly: Antimicrobial activity against Pseudomonas aeruginosa ATCC 25619 after 18 to 24 hrs by alamar blue assay. Type of test: functional. The note with it: Pseudomonas aeruginosa, ATCC 25619; read-out: MIC. The essentials:
(§1)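 Broth microdilution per NCCLS in Mueller-Hinton broth, 8-point twofold dilutions, 384-well format. Exponential-phase cells at 5 × 10^5 cells/ml incubated with compound 18–24 h at 37 °C, then 20% Alamar blue added and fluorescence read. MIC90 taken as the lowest concentration preventing at least 90% bacterial growth.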
For orientation: Alamar Blue is a resazurin reagent that responds to reducing activity.

Test [1] deals with Staphylococcus aureus. Description: Antimicrobial activity against Staphylococcus aureus ATCC 29213 after 18 to 24 hrs by alamar blue assay.
In test [2] the test system is Mycolicibacterium smegmatis. Description: Antimicrobial activity against Mycobacterium smegmatis BCRC 11565 after 18 to 24 hrs by alamar blue assay. Type of test: functional. The note with it: Mycolicibacterium smegmatis, BCRC 11565; read-out: MIC. The gist of the method: as §1
For another test, the system named is Serratia marcescens. Put plainly: Antimicrobial activity against Serratia marcescens ATCC 14756 after 18 to 24 hrs by alamar blue assay. Type of test: functional. Particulars: Serratia marcescens, ATCC 14756; read-out: MIC. The essentials:
as §1

A further test has as its system Bacillus subtilis. Put plainly: Antimicrobial activity against Bacillus subtilis ATCC 23857 after 18 to 24 hrs by alamar blue assay. In kind it is functional. The essentials: as §1
In test [3] the test system is Stenotrophomonas maltophilia. Put plainly: Antimicrobial activity against Stenotrophomonas maltophilia ATCC 13637 after 18 to 24 hrs by alamar blue assay. Type of test: functional. The note with it: Stenotrophomonas maltophilia, ATCC 13637; read-out: MIC. The gist of the method: as §1
The next test has as its system Acinetobacter baumannii. Description: Antimicrobial activity against Acinetobacter baumannii ATCC 49139 after 18 to 24 hrs by alamar blue assay. In kind it is functional. Particulars: Acinetobacter baumannii, ATCC 49139; read-out: MIC. The gist of the method: as §1
Test [4] concerns Staphylococcus aureus. Put plainly: Antimicrobial activity against methicillin-resistant Staphylococcus aureus ATCC 33592 after 18 to 24 hrs by alamar blue assay. Type of test: functional. The note with it: Staphylococcus aureus, ATCC 33592; read-out: MIC. The essentials:
(§2)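 Broth microdilution per NCCLS standard, Mueller-Hinton broth, 8-point twofold dilutions; exponentially growing cells at 5 10^5 cells/ml with compound, 18–24 h at 37 C; 20% Alamar blue added, fluorescence read; MIC90 taken as lowest concentration preventing at least 90% growth.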

Test [5] relates to Staphylococcus aureus. Description: Antimicrobial activity against oxacillin- and methicillin-resistant Staphylococcus aureus isolate Sa-OXA-R2 after 18 to 24 hrs by alamar blue assay. Type of test: functional. The gist of the method:
as §2

Test [6] deals with Staphylococcus aureus. Put plainly: Antimicrobial activity against methicillin-resistant Staphylococcus aureus isolate NTUH4722 after 18 to 24 hrs by alamar blue assay. In kind it is functional. The essentials: as §2
Test [7] is described as follows: Inhibition of transglycosylase assessed as inhibition of NBD- labelled lipid II polymerization. The essentials: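 100 µM NBD-labelled lipid II incubated 30 min with full-length PBP (EC, SA or Mtb) and 10 ng/µl N-acetylmuramidase in 50 mM Tris-HCl pH 8.0, 10 mM MgCl2, 0.1% Triton X-100, 10% DMSO, 15% MeOH. Supernatant run on anion-exchange HPLC with 20 mM–0.5 M ammonium acetate gradient. Inhibition calculated from substrate peak-area percentage. IC50 determined. S. aureus strains share one SA enzyme.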

For the next test, the system named is Escherichia coli. Put plainly: Antimicrobial activity against Escherichia coli ATCC […] after 18 to 24 hrs by alamar blue assay. In kind it is functional. The note with it: Escherichia coli; read-out: MIC. The essentials:
as §1

Converted amounts (≈) assume the structure as drawn.

A word on the MIC: it is the smallest concentration in the dilution series that meets the test's criterion for growth inhibition. The term IC90 denotes the point of the concentration-response curve where the effect stands at 90%. With `O=C(Nc1cc(Cl)cc(C(=O)c2ccc(Cl)cc2)c1Cl)c1cc(Br)cc(Br)c1O`, the MIC with Pseudomonas aeruginosa is 16 µg/mL (≈ 27.7 µM); in the test on Staphylococcus aureus [1] it was 0.5 µg/mL (≈ 0.864 µM); in test [2], 0.5 µg/mL (≈ 0.864 µM); in the test with Serratia marcescens, 16 µg/mL (≈ 27.7 µM); in the test with Bacillus subtilis it was < 0.03 µg/mL; in [3] it was 16 µg/mL (≈ 27.7 µM). The MIC is 16 µg/mL (≈ 27.7 µM) in the test on Acinetobacter baumannii; 2 µg/mL (≈ 3.46 µM) in the test on Staphylococcus aureus [4]; 8 µg/mL (≈ 13.8 µM) against Staphylococcus aureus [5]; 8 µg/mL (≈ 13.8 µM) with Staphylococcus aureus [6]; 8 µg/mL (≈ 13.8 µM) in the test with Escherichia coli. For the same compound, the concentration for an effect of 90% (IC90) in [7] stood at 100 µM.
Consider `O=C(c1ccc(Cl)cc1)c1ccc(NC(=O)c2cc(Br)cc(Br)c2O)cc1Cl`, for which the minimal inhibitory concentration (MIC) is 16 µg/mL (≈ 29.4 µM) with Pseudomonas aeruginosa; ≤ 2 µg/mL in the test on Staphylococcus aureus [1]; 0.5 µg/mL (≈ 0.919 µM) in test [2]; 16 µg/mL (≈ 29.4 µM) with Serratia marcescens; < 0.03 µg/mL in the test on Bacillus subtilis; 16 µg/mL (≈ 29.4 µM) in test [3]. Further, the MIC with Acinetobacter baumannii was 16 µg/mL (≈ 29.4 µM); with Staphylococcus aureus [4] it was 4 µg/mL (≈ 7.35 µM); in the test on Staphylococcus aureus [5], ≤ 0.03 µg/mL; against Staphylococcus aureus [6] it was ≤ 0.03 µg/mL; in the test with Escherichia coli it was 8 µg/mL (≈ 14.7 µM). The IC90 in [7] worked out at 100 µM.
For `O=C(c1ccc(NC(=O)c2cc(Br)cc(Br)c2O)c(Cl)c1)c1cccs1`, the MIC in the test with Pseudomonas aeruginosa is 16 µg/mL (≈ 31 µM); in the test with Staphylococcus aureus [1], 4 µg/mL (≈ 7.76 µM); in test [2] it was 0.5 µg/mL (≈ 0.97 µM); in the test with Serratia marcescens it was 16 µg/mL (≈ 31 µM); in the test with Bacillus subtilis, < 0.03 µg/mL; in test [3] it was 16 µg/mL (≈ 31 µM). Further, the MIC with Acinetobacter baumannii is 16 µg/mL (≈ 31 µM); in the test on Staphylococcus aureus [4], 4 µg/mL (≈ 7.76 µM); against Staphylococcus aureus [5] it was ≤ 0.03 µg/mL; with Staphylococcus aureus [6], ≤ 0.03 µg/mL; in the test on Escherichia coli it was 8 µg/mL (≈ 15.5 µM). Moreover, the IC90 in [7] was > 100 µM.
With `O=C(Nc1ccc(Oc2ccc3ccccc3c2Cl)c(Cl)c1)c1cc(Cl)cc(Br)c1O`, the MIC with Pseudomonas aeruginosa was 16 µg/mL (≈ 29.8 µM); against Staphylococcus aureus [1] it was ≤ 2 µg/mL; in test [2], 0.5 µg/mL (≈ 0.93 µM); with Serratia marcescens it was 16 µg/mL (≈ 29.8 µM); with Bacillus subtilis it was < 0.03 µg/mL; in [3], 16 µg/mL (≈ 29.8 µM). Further, the MIC in the test on Acinetobacter baumannii was 16 µg/mL (≈ 29.8 µM); in the test on Staphylococcus aureus [4], ≤ 2 µg/mL; against Staphylococcus aureus [5] it was ≤ 0.03 µg/mL; with Staphylococcus aureus [6], ≤ 0.03 µg/mL; in the test on Escherichia coli it was 8 µg/mL (≈ 14.9 µM). Besides, the IC90 in test [7] worked out at 100 µM.
On to `O=C(Nc1cc(Cl)ccc1Oc1ccc(Cl)c2ccccc12)c1cc(Cl)cc(Br)c1O`, for which the MIC in the test with Pseudomonas aeruginosa is 16 µg/mL (≈ 29.8 µM); in the test with Staphylococcus aureus [1], 8 µg/mL (≈ 14.9 µM); in test [2] it was 0.5 µg/mL (≈ 0.93 µM); with Serratia marcescens, 16 µg/mL (≈ 29.8 µM); in the test on Bacillus subtilis it was < 0.03 µg/mL; in test [3] it was 16 µg/mL (≈ 29.8 µM). Besides, the MIC in the test on Acinetobacter baumannii is 16 µg/mL (≈ 29.8 µM); in the test with Staphylococcus aureus [4] it was 16 µg/mL (≈ 29.8 µM); against Staphylococcus aureus [5] it was ≤ 0.03 µg/mL; against Staphylococcus aureus [6] it was ≤ 0.03 µg/mL; in the test with Escherichia coli, 8 µg/mL (≈ 14.9 µM). In test [7], the IC90 stood at 100 µM.
On to `O=C(Nc1ccc(Oc2ccc3ccccc3c2Cl)c(Cl)c1)c1cc(I)cc(I)c1O`, for which the MIC is 16 µg/mL (≈ 23.7 µM) in the test on Pseudomonas aeruginosa; 8 µg/mL (≈ 11.8 µM) against Staphylococcus aureus [1]; 0.5 µg/mL (≈ 0.74 µM) in test [2]; 16 µg/mL (≈ 23.7 µM) in the test on Serratia marcescens; < 0.03 µg/mL against Bacillus subtilis; 16 µg/mL (≈ 23.7 µM) in test [3]. Further, the MIC was 16 µg/mL (≈ 23.7 µM) in the test with Acinetobacter baumannii; 8 µg/mL (≈ 11.8 µM) with Staphylococcus aureus [4]; ≤ 0.03 µg/mL in the test with Staphylococcus aureus [5]; ≤ 0.03 µg/mL in the test with Staphylococcus aureus [6]; 8 µg/mL (≈ 11.8 µM) in the test on Escherichia coli. The IC90 in test [7] is > 100 µM.
Regarding `Cc1ccc(C(C)C)c(Oc2ccc(Cl)cc2NC(=O)c2cc(Cl)cc(Cl)c2O)c1`, the MIC with Pseudomonas aeruginosa is 16 µg/mL (≈ 34.4 µM); in the test on Staphylococcus aureus [1], 1 µg/mL (≈ 2.15 µM); in [2], 0.5 µg/mL (≈ 1.08 µM); in the test on Serratia marcescens it was 16 µg/mL (≈ 34.4 µM); against Bacillus subtilis, < 0.03 µg/mL; in [3], 16 µg/mL (≈ 34.4 µM). For the same compound, the MIC was 16 µg/mL (≈ 34.4 µM) with Acinetobacter baumannii; 0.25 µg/mL (≈ 0.538 µM) with Staphylococcus aureus [4]; ≤ 0.03 µg/mL against Staphylococcus aureus [5]; ≤ 0.03 µg/mL in the test on Staphylococcus aureus [6]; 8 µg/mL (≈ 17.2 µM) with Escherichia coli. Further, the IC90 in [7] came to 50 µM.
In the case of `O=C(c1ccccc1)c1cc(NC(=O)c2cc(Br)cc(Br)c2O)ccc1Cl`, the MIC in the test with Pseudomonas aeruginosa was 16 µg/mL (≈ 31.4 µM); against Staphylococcus aureus [1] it was 1 µg/mL (≈ 1.96 µM); in [2], 0.5 µg/mL (≈ 0.981 µM); in the test with Serratia marcescens, 16 µg/mL (≈ 31.4 µM); in the test with Bacillus subtilis, < 0.03 µg/mL; in [3], 16 µg/mL (≈ 31.4 µM). Besides, the MIC with Acinetobacter baumannii turned out to be 16 µg/mL (≈ 31.4 µM); in the test on Staphylococcus aureus [4] it was 1 µg/mL (≈ 1.96 µM); in the test with Staphylococcus aureus [5], 1 µg/mL (≈ 1.96 µM); in the test on Staphylococcus aureus [6], 2 µg/mL (≈ 3.92 µM); with Escherichia coli it was 8 µg/mL (≈ 15.7 µM). The IC90 in test [7] turned out to be 100 µM.
